Tested on: MDA-MB-435 + TRAIL, ATPlite cytotoxicity, 24 h
Assay: potentiation of TRAIL cytotoxicity in resistant cells, confirmation, cell-based, MDA-MB-435, ATPlite luminescence, 24 h (AID 1747)
Settings: stronger effect = higher value; for cytotoxicity: compound alone, no TRAIL
Outline: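 Material: TRAIL-resistant human MDA-MB-435 cancer cells | Reagent: TRAIL at 30 ng/mL final | Dosing: Compound 1.25–5 µM final | Times: 4 h compound pretreatment, 24 h TRAIL, 37 °C | Detection: ATPlite luminescence reporting cellular ATP content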

[1] = compound plus TRAIL, at 1.25 µM

CCSc1nc(-c2ccccc2)nc(C(Cl)Cl)n1
cytotoxicity with TRAIL (at 5 µM): 73%
cytotoxicity (at 5 µM): 0%
cytotoxicity with TRAIL [1]: 28%
cytotoxicity with TRAIL (compound plus TRAIL, at 2.5 µM): 45%

CSc1nc(-c2ccc(C)cc2)nc(C(Cl)Cl)n1
cytotoxicity with TRAIL (at 5 µM): 71%
cytotoxicity (at 5 µM): 0%
cytotoxicity with TRAIL [1]: 43%
cytotoxicity with TRAIL (compound plus TRAIL, at 2.5 µM): 60%

CSc1nc(-c2ccccc2)nc(C(Cl)Cl)n1
cytotoxicity with TRAIL (at 5 µM): 82%
cytotoxicity (at 5 µM): 0%
cytotoxicity with TRAIL [1]: 44%
cytotoxicity with TRAIL (compound plus TRAIL, at 2.5 µM): 58%

Reference: PubChem BioAssay AID1747 (Sanford-Burnham Center for Chemical Genomics, 2009)
